Screening data from PubChem.
TAAR1 agonist: agonists of human TAAR1; CHO RD-HGA16 TAAR1, Fluo-8 calcium fluorescence; vehicle wells 0%, saturating PEA agonist 100%; 360,000 compounds, 0.99% hits; activation, % at 3 µM; Q96RJ0; AID 624467;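 active = activation above the mean activation of all test compounds in the run plus 3 SD, cut at about 38% in these data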
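Signal – calcium-sensitive Fluo-8 signal, excitation 470-495, emission 515-575 nm · System – RD-HGA16 (CHO) cells co-expressing Gα16 and hTAAR1 · Incubation – 17-24 h seeding, 75 min 37 °C dye, 30 min RT · Compound dosing – 3 µM single concentration · Repeats – no replicates (n 1)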
CHO parental Ca: counter-screen: ATP calcium response change in parental CHO cells; inhibition, % at 5.6 µM; parental CHO-K1, ATP-induced calcium, Fluo-8 fluorescence; 330,000 compounds, 0.63% hits;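 active = inhibition above that plate's mean sample inhibition plus 3 SD, cut at about 26% in these data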
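Material – parental CHO cells · Reagent – ATP stimulus · Compound – single nominal dose of 5.6 µM per compound · Detection – Fluo-8 fluorescence · Read-out basis – percent inhibition of calcium signal · Controls – ATP-challenged DMSO wells low, unchallenged DMSO wells high · Repeats – no replicates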
OX1R antag-1: OX1R (human) antagonism | O43613 | AID 485270 | 330,000 compounds, 1.8% hits | OX1R-expressing cells, FRET antagonist read-out | inhibition, % at 6.6 µM; in the data active = inhibition mostly above about 38%, no sharp cut-off; inactive = mostly below about 40%
Target sequence (O43613 whole entry, looked up): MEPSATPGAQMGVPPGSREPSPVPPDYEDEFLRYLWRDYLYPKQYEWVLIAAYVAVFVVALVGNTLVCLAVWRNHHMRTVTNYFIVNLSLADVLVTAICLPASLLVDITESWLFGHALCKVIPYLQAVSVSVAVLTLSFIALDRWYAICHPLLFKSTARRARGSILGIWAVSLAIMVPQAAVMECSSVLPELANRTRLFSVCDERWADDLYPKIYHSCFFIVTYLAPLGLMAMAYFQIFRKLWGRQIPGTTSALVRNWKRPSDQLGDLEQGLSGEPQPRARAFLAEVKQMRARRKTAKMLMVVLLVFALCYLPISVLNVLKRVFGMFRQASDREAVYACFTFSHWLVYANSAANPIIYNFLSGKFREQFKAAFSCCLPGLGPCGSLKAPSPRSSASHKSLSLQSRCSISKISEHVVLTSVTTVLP
GalR3 antagonist: antagonists of human GalR3 | O60755 | HEK293 GalR3-CNG cAMP membrane potential fluorescence; galR3 body fused to GalR1 C-terminus | inhibition, % at 3 µM | 360,000 compounds, 0.44% hits | AID 651719;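 active = inhibition above the screen-wide average plus 3 SD, cut at about 13% in these data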;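 note: forskolin and galanin both at EC90 stimulate the cells; cAMP rise reported by CNG channel membrane potential dye signal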
Target sequence (O60755 1-299 limits assumed): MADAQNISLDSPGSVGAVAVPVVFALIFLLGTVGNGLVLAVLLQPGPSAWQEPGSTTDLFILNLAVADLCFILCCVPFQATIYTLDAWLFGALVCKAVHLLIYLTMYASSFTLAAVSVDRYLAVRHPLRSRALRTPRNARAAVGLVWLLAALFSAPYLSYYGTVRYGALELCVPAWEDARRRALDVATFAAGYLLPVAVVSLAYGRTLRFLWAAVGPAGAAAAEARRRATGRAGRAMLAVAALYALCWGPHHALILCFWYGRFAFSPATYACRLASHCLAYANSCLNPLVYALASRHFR
TAAR1 antagonist: human TAAR1 antagonism | Q96RJ0 | CHO RD-HGA16 TAAR1, Fluo-8 calcium fluorescence, antagonist | inhibition, % at 3 µM | 360,000 compounds, 1.5% hits;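 active = inhibition above a per-plate cutoff, the mean inhibition of test compounds on that plate plus 3 SD, cut at about 49% in these data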
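System: CHO RD-HGA16 cells bearing hTAAR1. Reagent: EC80 β-phenethylamine stimulus. Schedule: seeding 17-24 h prior, 75-min 37 °C, 30-min RT dye loading. Signal: Fluo-8 intracellular calcium dye fluorescence, real-time kinetic reads. Read-out: % inhibition from peak post-agonist over basal fluorescence ratio. Benchmarks: vehicle wells and EC80 agonist wells. Replicates: n of 1.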
OX1R antag-2: blocks the human orexin 1 receptor. O43613. CHO/OX1R cells, Fluo-8 calcium fluorescence, orexin A. inhibition, % at 5 µM. 330,000 compounds, 0.43% hits. AID 434989;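 active = inhibition above its plate's threshold, mean inhibition of all tested compounds on the plate plus 3 SD, cut at about 37% in these data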
OX1R Fluo8 conf: confirmation of human orexin 1 receptor antagonists. CHO/OX1R cells, orexin A calcium Fluo-8 fluorescence. shares compounds with OX1R antag-2. inhibition, % at 5 µM. 1,100 compounds, 38% hits; in the data active = inhibition above about 29%
CHO Ca triplic: counter-screen for OX1R antagonists: effect in parental CHO cells; shares compounds with OX1R antag-2; parental CHO-K1, ATP-induced calcium, Fluo-8 fluorescence; inhibition, % at 5.6 µM; 1,100 compounds, 9.3% hits; AID 492965;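 active = inhibition above a per-plate limit, the mean inhibition of that plate's test compounds plus 3 SD, cut at about 25% in these data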
Hits are given with their value; – = inactive; · = no result given. Shown are actives, neighbours in structure and some others; about 4.3% of the full set was active somewhere.

SMILES	TAAR1 agonist	CHO parental Ca	OX1R antag-1	GalR3 antagonist	TAAR1 antagonist	OX1R antag-2	OX1R Fluo8 conf	CHO Ca triplic
CN(C)c1nc(N)nc(CSc2nc3cc(Cl)ccc3o2)n1	–	–	–	–	–	–	–	–
COC(=O)C1=C(C)N(Cc2ccccc2C(F)(F)F)C(=NCc2ccc3c(c2)OCO3)NC1c1cccc(F)c1 (stereo not drawn)	–	·	·	–	–	·	·	·
Cc1cc(C(C)(C)C)oc1C(=O)N(CC(=O)NC1CCCC1)c1cccc(C(F)(F)F)c1	·	–	–	·	·	56	–	–
O=C(CNC(=O)C(c1ccccc1)c1ccccc1)N/N=C/c1cccnc1	–	–	–	–	–	–	·	·
COc1ccc(C(=O)/C(C#N)=N/Nc2ccc([N+](=O)[O-])cc2)cc1	–	–	–	–	–	–	–	55.1
Clc1cccc(-c2nnc(SC/C=C/c3ccccc3)n2Cc2ccco2)c1	·	–	–	·	·	49	–	–
Cc1nnc(SCC(=O)Nc2sc3c(c2C(=O)c2ccccc2)CCCC3)s1	–	–	–	–	–	–	·	·
Cc1ncsc1CCOC(=O)c1ccc(N2CCOCC2)c([N+](=O)[O-])c1	–	–	–	–	–	–	–	–
COc1cc(/C=C2\S/C(=N/S(=O)(=O)Cc3ccccc3)NC2=O)c([N+](=O)[O-])cc1OC	–	–	–	–	–	–	·	·
Cc1ccc(-c2cc3nc(-c4ccccc4)cc(N4CCC5(CC4)OCCO5)n3n2)cc1	–	–	–	–	–	–	36	–
CCC(C)n1c(C)cc(=O)n1C(C)CC (stereo not drawn)	–	·	·	–	–	·	·	·
COc1ccc(-c2csc(NC(=O)CSCc3c(C)noc3C)n2)cc1OC	–	–	–	–	–	–	·	·
COc1ccc(CCN(C)C(=O)COc2ccc(C(=O)c3ccccc3)cc2)cc1OC	–	–	–	–	–	–	·	·
Cc1[nH]c2ccccc2c1CC(=O)Nc1ccc(Nc2cccnc2)c(-c2ccc(F)c(F)c2)c1	–	·	·	–	–	·	·	·
C[C@@H]1CN([C@@H](C)CO)C(=O)c2cc(NC(=O)CCN3CCOCC3)ccc2O[C@@H]1CN(C)C(=O)Nc1ccccc1	–	–	–	–	–	–	·	·
COc1cc(/C=C/c2noc(-c3ccccc3O)n2)cc(OC)c1OC	–	–	–	–	–	–	·	·
CCOC(=O)c1nc(Nc2ccc(N3CCOCC3)cc2)c2ccccc2n1	–	–	–	–	–	–	·	·
Cc1ccc(NC2=C(Cl)C(=O)c3ccccc3C2=O)cc1	–	–	–	–	–	–	·	·
Cc1ccc(C(=O)N2CCC(Cc3ccccc3)CC2)cc1[N+](=O)[O-]	–	–	–	–	–	–	–	–
O=C(CSc1ccc(Cl)cc1)N1CCC(c2nc3ccccc3s2)CC1	–	–	–	–	–	–	·	·
COc1cccc(/C=N/NC(=O)CNC(=O)c2cccnc2)c1O	–	–	–	–	–	–	·	·
N=c1c2c(-c3ccccc3)c(-c3ccccc3)n(Cc3ccco3)c2ncn1Cc1ccccc1	–	–	–	–	–	59.1	43.2	–
CCN(CC)c1ccc(C(=O)N/N=C/c2ccc(OC)cc2OC)cc1	–	–	–	–	–	40.6	33.7	–
CCCCOc1ccc(S(=O)(=O)Nc2cc(OC)ccc2OC)cc1	–	–	–	–	–	50.9	–	–
O=C(CCc1ccncc1)NC1CCCc2c1cnn2-c1cc(F)cc(F)c1 (stereo not drawn)	·	–	–	·	·	46	–	–
SMILES	TAAR1 agonist	CHO parental Ca	OX1R antag-1	GalR3 antagonist	TAAR1 antagonist	OX1R antag-2	OX1R Fluo8 conf	CHO Ca triplic
CCCOc1ccc(-c2c(=O)n(O)c3ccccc3[n+]2[O-])cc1	–	–	–	–	–	–	·	·
O=[N+]([O-])c1cc(-c2nc(-c3ccncc3)no2)ccc1Cl	–	–	–	–	–	–	·	·
COC(=O)c1c(-c2ccc(N(C)C)cc2)sc2ccc(OC)cc12	–	–	–	–	–	65	–	–
Cc1c(CCOC(=O)c2ccc(N3CCOCC3)c([N+](=O)[O-])c2)sc[n+]1CC#N	–	–	–	–	–	–	·	·
Cc1ccc(O)c(NC2=C(Cl)C(=O)N(Cc3ccccc3)C2=O)c1	–	·	·	–	–	·	·	·
O=C(CSC1=Nc2ccccc2C2CC=NN12)NCc1ccco1 (stereo not drawn)	–	–	–	–	–	57	–	–
O=C(OCCc1cc2ccccc2c(=O)o1)c1ccccc1C(F)(F)F	–	–	–	–	–	–	–	–
CC(=O)Nc1ccc(S(=O)(=O)N2CCN(S(=O)(=O)c3ccc(F)c(F)c3F)CC2)cc1	–	–	–	–	–	–	·	·
CCC(C)(C)NS(=O)(=O)c1cc(CN2C(=O)c3cccnc3C2=O)ccc1OC	–	–	–	–	–	–	·	·
COCCN=c1scc(-c2cc(OC)ccc2OC)n1/N=C/c1c[nH]c2ccccc12	–	–	–	–	–	–	34.9	–
COC(=O)c1c(C)nc2c(c(SC)nn2-c2ccccc2)c1N	–	–	–	–	–	–	·	·
CC(C)(C(=O)N1CCC1(C)C(=O)NS(=O)(=O)c1ccc(C#N)cc1)c1ccccc1 (stereo not drawn)	–	·	·	–	–	·	·	·
OCCN(CC(O)Cn1ccc2ccccc21)CC(O)Cn1ccc2ccccc21 (stereo not drawn)	–	–	–	–	–	–	–	–
CC(Sc1nc2ccccc2c(=O)n1CCc1ccc(S(N)(=O)=O)cc1)C(=O)NC(N)=O (stereo not drawn)	–	–	–	–	–	–	·	·
C/C=C(/C)C(=O)O[C@@H]1c2c(ccc3ccc(=O)oc23)OC(C)(C)[C@@H]1OC(C)=O	–	–	–	–	–	–	·	·
CC(C)NC(=O)CSc1ccccc1C(=O)NNC(=O)Cn1ccc(C(F)(F)F)n1	–	–	–	–	–	–	·	·
O=C(Nc1ccc(S(=O)(=O)N2CCc3ccccc32)cc1)c1ccc2c(c1)OCO2	–	–	–	–	–	–	–	–
Cc1ccc(S(=O)(=O)n2nc(-n3c(C)ccc3C)c3c(F)cccc32)c2ccccc12	–	–	–	–	–	–	·	·
CC(OC(=O)c1cc(=O)[nH]c2ccccc12)C(=O)NC1CCCC1 (stereo not drawn)	–	–	–	–	–	–	·	·
CCCCNC(=O)c1cccc(S(=O)(=O)N2CC3(C)CC2CC(C)(C)C3)c1 (stereo not drawn)	–	–	–	–	–	–	·	·
Cc1sc(NC(=O)CN2CCOCC2)nc1-c1ccc2c(c1)CCN2S(=O)(=O)c1ccccc1	–	–	–	–	–	–	–	28
O=C(Nc1cccc(S(=O)(=O)N2CCCCC2)c1)C1CCC1	–	–	–	–	–	–	·	·
